ChEMBL document CHEMBL4376873, “Systematic Investigation of Lipophilicity Modulation by Aliphatic Fluorination Motifs” (J Med Chem, 2020)

Assays:
[1] = Solubility of compound in aqueous phosphate buffer at pH 7.4 after 24 hrs at 25 degC; assay type: physicochemical
[2] = molecular target: Voltage-gated inwardly rectifying potassium channel KCNH2 (Homo sapiens, UniProt Q12809); assay: Inhibition of human ERG assessed as reduction in channel tail current by plate-based planar patch clamp assay
[3] = Intrinsic clearance in human liver microsomes; assay type: ADME, Microsome; conditions: read-out: CLH
How it was run: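 Metabolic turnover rate in human microsomes, compound added from DMSO stock; reported in μL/min/mg.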

[4] = Lipophilicity, logP of the compound by 19F NMR-based method; conditions: octanol/water
[5] = Lipophilicity, logD of the compound at 7.4 by the shake flask method; assay type: physicochemical; conditions: octanol/water, pH 7.4
How it was run: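 Shake-flask partitioning at pH 7.4 (routine AstraZeneca method); concentrations determined by UV detection.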

[6] = Intrinsic clearance in rat hepatocytes assessed per million cells; assay type: ADME, cell-based, Hepatocyte; conditions: read-out: CLH
How it was run: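 Isolated rat hepatocytes diluted to 1x10⁶ cells/mL, compound added from DMSO stock; metabolism rate expressed as μL/min/10⁶ cells.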

[7] = Fraction unbound in 10% human plasma by equilibrium dialysis; assay type: ADME, cell-free
How it was run: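 Equilibrium dialysis in 10% human plasma, compound added from DMSO stock; fraction unbound determined.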

Voltage-gated inwardly rectifying potassium channel KCNH2, sequence (Q12809 whole entry): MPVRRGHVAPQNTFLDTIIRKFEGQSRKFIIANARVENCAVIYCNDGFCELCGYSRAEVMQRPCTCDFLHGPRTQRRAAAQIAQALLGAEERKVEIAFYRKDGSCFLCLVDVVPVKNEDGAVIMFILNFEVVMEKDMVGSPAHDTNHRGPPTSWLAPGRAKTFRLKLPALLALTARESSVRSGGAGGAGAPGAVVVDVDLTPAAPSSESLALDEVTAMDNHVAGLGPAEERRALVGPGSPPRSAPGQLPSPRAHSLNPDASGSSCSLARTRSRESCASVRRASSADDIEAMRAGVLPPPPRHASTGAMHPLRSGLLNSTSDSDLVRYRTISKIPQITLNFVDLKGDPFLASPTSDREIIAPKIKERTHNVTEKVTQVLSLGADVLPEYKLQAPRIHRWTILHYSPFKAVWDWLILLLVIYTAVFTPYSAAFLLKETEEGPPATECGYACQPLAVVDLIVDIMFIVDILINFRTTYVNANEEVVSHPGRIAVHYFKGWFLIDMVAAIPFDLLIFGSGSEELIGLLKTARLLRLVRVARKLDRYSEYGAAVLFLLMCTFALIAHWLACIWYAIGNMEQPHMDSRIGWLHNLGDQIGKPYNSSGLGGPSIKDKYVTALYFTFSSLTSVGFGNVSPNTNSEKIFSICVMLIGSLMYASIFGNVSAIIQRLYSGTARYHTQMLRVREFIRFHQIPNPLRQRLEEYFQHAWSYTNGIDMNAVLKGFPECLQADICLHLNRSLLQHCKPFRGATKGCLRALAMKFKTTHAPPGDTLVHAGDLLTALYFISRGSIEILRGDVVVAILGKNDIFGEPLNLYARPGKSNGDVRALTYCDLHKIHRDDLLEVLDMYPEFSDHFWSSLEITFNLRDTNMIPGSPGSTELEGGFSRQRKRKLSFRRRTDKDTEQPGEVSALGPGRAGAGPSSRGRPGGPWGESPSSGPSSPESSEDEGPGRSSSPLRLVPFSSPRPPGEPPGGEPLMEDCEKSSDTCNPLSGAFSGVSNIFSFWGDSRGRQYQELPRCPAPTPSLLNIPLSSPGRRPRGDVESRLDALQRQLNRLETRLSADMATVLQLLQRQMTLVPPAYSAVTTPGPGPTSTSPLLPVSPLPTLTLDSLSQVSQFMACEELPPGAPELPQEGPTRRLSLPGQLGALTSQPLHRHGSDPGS

Row | SMILES | logP [4] | other results
1 | CCCCCOc1cccc(CCNCC(=O)N(C)C)c1.Cl | – | solubility at 24 h [1]: 779 µM; IC50 [2]: 1.8 µM
2 | CCCCOc1cccc(CCNCC(=O)N(C)C)c1.Cl | – | solubility at 24 h [1]: 782 µM; IC50 [2]: 9.4 µM
3 | CN(C)C(=O)CNCCc1cccc(OCCCC(C)(F)F)c1.Cl | – | solubility at 24 h [1]: 1000 µM; IC50 [2]: 7.6 µM; microsomal CLint [3]: 7 µL/min/mg
4 | CN(C)C(=O)CNCCc1cccc(OCC(F)(F)C(C)(F)F)c1 | 1.6 | –
5 | CN(C)C(=O)CNCCc1cccc(OCCC(C)(F)F)c1 | 1.1 | –
6 | CN(C)C(=O)CNCCc1cccc(OCC(F)(F)C(F)(F)C(F)(F)F)c1 | 2.5 | –
7 | OCCC(F)(F)CC(F)(F)F | 1.12 | –
8 | OCCCC(F)CF (stereo not given) | 0.11 | –
9 | CCCC(O)CF (stereo not given) | 0.74 | –
10 | CCC(F)(F)C(C)O (stereo not given) | 1.04 | –
11 | OCCC(F)CC(F)(F)F (stereo not given) | 0.84 | –
12 | FC(F)(F)CCOc1ccc2[nH]ccc2c1 | 2.8 | –
13 | CC(F)(F)COc1ccc2[nH]ccc2c1 | 2.7 | –
14 | OCCCF | -0.26 | –
15 | OCCCCF | 0.09 | –
16 | CCCC(F)(F)CO | 1.25 | –
17 | OCCCC(F)C(F)F (stereo not given) | 0.52 | –
18 | OCC(F)F | -0.29 | –
19 | CC(F)[C@H](F)CCc1c[nH]c2ccccc12 (stereo not given in full) | 2.8 | –

Row | SMILES | logP [4] | other results
20 | CN(C)C(=O)CNCCc1cccc(OCCCC(F)(F)F)c1.Cl | – | solubility at 24 h [1]: 900 µM; logD [5]: 1.9; microsomal CLint [3]: < 3 µL/min/mg; hepatocyte CLint [6]: 52 µL/min/1e6 cells; fraction unbound [7]: 0.47
21 | OCCC(F)C(F)F (stereo not given) | 0.29 | –
22 | OCCCC(F)F | 0.29 | –
23 | CCC(F)(F)CCO | 0.92 | –
24 | FCC(F)[C@H](F)Cc1c[nH]c2ccccc12 (stereo not given in full) | 2.7 | –
25 | CCC(F)CCO (stereo not given) | 0.75 | –
26 | OCCC(F)F | 0.04 | –
27 | CC(F)(F)CCO | 0.34 | –
28 | CC(O)CCCF (stereo not given) | 0.42 | –
29 | CCCCc1c[nH]c2ccccc12 | 3.7 | –
30 | CCC(F)(F)CO | 0.67 | –
31 | OCC(F)(F)C(F)(F)C(F)(F)C(F)F | 1.89 | –
32 | OCCC(F)(F)C(F)F | 0.66 | –
33 | CC(F)(F)C(F)(F)CO | 0.87 | –
34 | OCC(F)(F)C(F)C(F)(F)F (stereo not given) | 1.53 | –
35 | OCCCC(F)(F)CF | 0.58 | –
36 | OCCCC(F)C(F)(F)F (stereo not given) | 1.22 | –
37 | FC(F)CCOc1ccc2[nH]ccc2c1 | 2.6 | –
38 | OCCC(F)CF (stereo not given) | -0.12 | –

Row | SMILES | logP [4] | other results
39 | CC(O)CCC(F)F (stereo not given) | 0.64 | –
40 | CC(=O)N1CCC[C@H]1C(=O)OCC(F)F | 0.02 | –
41 | OCCC(F)(F)CF | 0.27 | –
42 | CCCC(O)C(F)F (stereo not given) | 1.14 | –
43 | OCCC(F)(F)C(F)(F)C(F)(F)F | 2.1 | –
44 | CN(C)C(=O)CNCCc1cccc(OCCCCC(F)(F)F)c1.Cl | – | solubility at 24 h [1]: > 1000 µM; logD [5]: 2.3; IC50 [2]: 9.6 µM; microsomal CLint [3]: 10 µL/min/mg; hepatocyte CLint [6]: 105 µL/min/1e6 cells; fraction unbound [7]: 0.28
45 | OCC(F)CC(F)(F)F (stereo not given) | 0.6 | –
46 | FCC(F)COc1ccc2[nH]ccc2c1 (stereo not given) | 2.3 | –
47 | CCC(F)CO (stereo not given) | 0.26 | –
48 | FCCCOc1ccc2[nH]ccc2c1 | 2.5 | –
49 | CN(C)C(=O)CNCCc1cccc(OCCCC(F)(F)CF)c1.Cl | – | solubility at 24 h [1]: 870 µM; logD [5]: 1.6; IC50 [2]: 15 µM; microsomal CLint [3]: < 3 µL/min/mg; hepatocyte CLint [6]: 34 µL/min/1e6 cells; fraction unbound [7]: 0.47
50 | OCC(F)(F)CC(F)(F)F | 1.04 | –
51 | CCOC(=O)[C@@H]1CCCN1C(C)=O | 0 | –
52 | OCCCCC(F)F | 0.66 | –
53 | CCCOc1ccc2[nH]ccc2c1 | 2.9 | –
54 | CC[C@H](F)[C@H](C)O (racemic) | 0.68 | –
55 | CC[C@@H](F)[C@H](C)O (racemic) | 0.68 | –
56 | CCCCOc1cccc(CCNCC(=O)N(C)C)c1 [EVENAMIDE] | 1.8 | –
57 | OCC(F)(F)F [TRIFLUOROETHANOL] | 0.36 | –
